Assay results reported in ChEMBL document CHEMBL4138271, “Crystal Structures and Human Leukemia Cell Apoptosis Inducible Activities of Parthenolide Analogues Isolated from Piptocoma rufescens” (J Nat Prod, 2018).
pIC50: −log10 of the molar value. Calls of active or inactive are those of the source. The calls are words filed in the database; no cut-off is given here.

Legend:
[1] = system: MOLM-13; test: Induction of apoptosis in human MOLM13 cells assessed as caspase-3 activation at 10 uM after 72 hrs by immunoblotting analysis; type: functional, cell-based
How it was run: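 MOLM-13 cells treated 72 h with test compounds at 10 μM or PKC412 at 10 nM. Cells washed in ice-cold PBS, lysed at 10^8 cells/mL in NP-40 hypertonic buffer (pH 7.5) with protease/phosphatase inhibitors, then run on SDS-PAGE and PVDF. Blots probed 12 h with rabbit monoclonal cleaved caspase-3 (Asp175), β-actin as loading control. Representative of three independent experiments.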

[2] = system: EOL1; test: Induction of apoptosis in human EOL-1 cells assessed as live cells at 5 uM after 24 hrs by Annexin-V FITC/7-AAD staining based flow cytometric method (reference value: 97.5%); type: functional
[3] = system: MOLM-13; test: Induction of apoptosis in human MOLM13 cells assessed as early apoptotic cells at 2.5 uM after 24 hrs by Annexin-V FITC/7-AAD staining based flow cytometric method (reference value: 11.8%); type: functional
[4] = system: MOLM-13; test: Synergistic antileukemic activity against human MOLM13 cells assessed as concentration required for <= 75% cell survival after 72 hrs in presence of midostaurin by CellTiter 96 AQueous One solution cell proliferation assay; type: functional
[5] = system: MOLM-13; test: Induction of apoptosis in human MOLM13 cells assessed as late apoptotic cells at 5 uM after 24 hrs by Annexin-V FITC/7-AAD staining based flow cytometric method (reference value: 1.43%); type: functional
[6] = system: MOLM-13; test: Cytotoxicity against human MOLM13 cells after 72 hrs by MTS assay; type: functional, cell-based; conditions: MOLM-13, 72 h
[7] = system: EOL1; test: Induction of apoptosis in human EOL-1 cells assessed as early apoptotic cells at 1.3 uM after 24 hrs by Annexin-V FITC/7-AAD staining based flow cytometric method (reference value: 1.94%); type: functional
[8] = system: MOLM-13; test: Induction of apoptosis in human MOLM13 cells assessed as necrotic cells at 1.3 uM after 24 hrs by Annexin-V FITC/7-AAD staining based flow cytometric method (reference value: 0%); type: functional
[9] = system: EOL1; test: Induction of apoptosis in human EOL-1 cells assessed as early apoptotic cells at 2.5 uM after 24 hrs by Annexin-V FITC/7-AAD staining based flow cytometric method (reference value: 1.94%); type: functional
[10] = target: Transcription factor p65 (Homo sapiens) (UniProt Q04206); test: Inhibition of NFkappaB p65 in human MOLM13 cells at 10 uM after 72 hrs by immunoblotting method; type: cell-based
How it was run: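 MOLM-13 or EOL-1 cells treated 72 h at 10 μM. Cells washed in ice-cold PBS and lysed in hypertonic NP-40 buffer (10 mM HEPES pH 7.5, 0.5 M NaCl) with protease/phosphatase inhibitors. Protein measured by BCA; SDS-PAGE onto PVDF. Probed 12 h with rabbit monoclonal NF-κB-p65 antibody, goat β-actin as loading control, then chemiluminescence. Blots representative of three independent experiments.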

[11] = system: MOLM-13; test: Induction of apoptosis in human MOLM13 cells assessed as necrotic cells at 2.5 uM after 24 hrs by Annexin-V FITC/7-AAD staining based flow cytometric method (reference value: 0%); type: functional
[12] = system: EOL1; test: Induction of apoptosis in human EOL-1 cells assessed as late apoptotic cells at 2.5 uM after 24 hrs by Annexin-V FITC/7-AAD staining based flow cytometric method (reference value: 0.535%); type: functional
[13] = system: EOL1; test: Induction of apoptosis in human EOL-1 cells assessed as late apoptotic cells at 1.3 uM after 24 hrs by Annexin-V FITC/7-AAD staining based flow cytometric method (reference value: 0.535%); type: functional
[14] = system: MOLM-13; test: Induction of apoptosis in human MOLM13 cells assessed as live cells at 5 uM after 24 hrs by Annexin-V FITC/7-AAD staining based flow cytometric method (reference value: 86.8%); type: functional
[15] = system: MOLM-13; test: Induction of apoptosis in human MOLM13 cells assessed as necrotic cells at 5 uM after 24 hrs by Annexin-V FITC/7-AAD staining based flow cytometric method (reference value: 0%); type: functional
[16] = system: MOLM-13; test: Induction of apoptosis in human MOLM13 cells assessed as late apoptotic cells at 1.3 uM after 24 hrs by Annexin-V FITC/7-AAD staining based flow cytometric method (reference value: 1.43%); type: functional
[17] = system: EOL1; test: Induction of apoptosis in human EOL-1 cells assessed as live cells at 2.5 uM after 24 hrs by Annexin-V FITC/7-AAD staining based flow cytometric method (reference value: 97.5%); type: functional
[18] = system: EOL1; test: Induction of apoptosis in human EOL-1 cells assessed as caspase-3 activation at 10 uM after 72 hrs by immunoblotting analysis; type: functional, cell-based
How it was run: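 EOL-1 cells (RPMI 1640, 10% FBS, 37 °C, 5% CO2) exposed 72 h; compounds at 10 μM, PKC412 at 10 nM. Harvested, PBS-washed, lysed in hypertonic NP-40 buffer with protease/phosphatase inhibitors; SDS-PAGE, PVDF transfer, rabbit monoclonal cleaved caspase-3 (Asp175) antibody 12 h, secondary 1 h, chemiluminescent detection; β-actin loading control. Representative blots of three independent experiments.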

[19] = system: EOL1; test: Induction of apoptosis in human EOL-1 cells assessed as early apoptotic cells at 5 uM after 24 hrs by Annexin-V FITC/7-AAD staining based flow cytometric method (reference value: 1.94%); type: functional
[20] = system: EOL1; test: Cytotoxicity against human EOL-1 cells after 72 hrs by MTS assay; type: functional, cell-based; conditions: EOL1, 72 h
[21] = system: EOL1; test: Induction of apoptosis in human EOL-1 cells assessed as late apoptotic cells at 5 uM after 24 hrs by Annexin-V FITC/7-AAD staining based flow cytometric method (reference value: 0.535%); type: functional
[22] = system: MOLM-13; test: Induction of apoptosis in human MOLM13 cells assessed as early apoptotic cells at 1.3 uM after 24 hrs by Annexin-V FITC/7-AAD staining based flow cytometric method (reference value: 11.8%); type: functional
[23] = system: MOLM-13; test: Induction of apoptosis in human MOLM13 cells assessed as late apoptotic cells at 2.5 uM after 24 hrs by Annexin-V FITC/7-AAD staining based flow cytometric method (reference value: 1.43%); type: functional
[24] = system: EOL1; test: Induction of apoptosis in human EOL-1 cells assessed as necrotic cells at 2.5 uM after 24 hrs by Annexin-V FITC/7-AAD staining based flow cytometric method (reference value: 0.032%); type: functional
[25] = system: EOL1; test: Induction of apoptosis in human EOL-1 cells assessed as necrotic cells at 5 uM after 24 hrs by Annexin-V FITC/7-AAD staining based flow cytometric method (reference value: 0.032%); type: functional
[26] = system: HT-29; test: Cytotoxicity against human HT-29 cells after 72 hrs by MTS assay; type: functional, cell-based; conditions: HT-29, 72 h
[27] = system: MOLM-13; test: Induction of apoptosis in human MOLM13 cells assessed as live cells at 2.5 uM after 24 hrs by Annexin-V FITC/7-AAD staining based flow cytometric method (reference value: 86.8%); type: functional
[28] = system: EOL1; test: Induction of apoptosis in human EOL-1 cells assessed as necrotic cells at 1.3 uM after 24 hrs by Annexin-V FITC/7-AAD staining based flow cytometric method (reference value: 0.032%); type: functional
[29] = system: MOLM-13; test: Induction of apoptosis in human MOLM13 cells assessed as early apoptotic cells at 5 uM after 24 hrs by Annexin-V FITC/7-AAD staining based flow cytometric method (reference value: 11.8%); type: functional
[30] = system: MOLM-13; test: Induction of apoptosis in human MOLM13 cells assessed as live cells at 1.3 uM after 24 hrs by Annexin-V FITC/7-AAD staining based flow cytometric method (reference value: 86.8%); type: functional
[31] = system: EOL1; test: Induction of apoptosis in human EOL-1 cells assessed as live cells at 1.3 uM after 24 hrs by Annexin-V FITC/7-AAD staining based flow cytometric method (reference value: 97.5%); type: functional
[32] = system: EOL1; test: Synergistic antileukemic activity against human EOL-1 cells assessed as concentration required for <= 75% cell survival after 72 hrs in presence of midostaurin by CellTiter 96 AQueous One solution cell proliferation assay; type: functional

Transcription factor p65 (Homo sapiens), sequence (Q04206 whole entry): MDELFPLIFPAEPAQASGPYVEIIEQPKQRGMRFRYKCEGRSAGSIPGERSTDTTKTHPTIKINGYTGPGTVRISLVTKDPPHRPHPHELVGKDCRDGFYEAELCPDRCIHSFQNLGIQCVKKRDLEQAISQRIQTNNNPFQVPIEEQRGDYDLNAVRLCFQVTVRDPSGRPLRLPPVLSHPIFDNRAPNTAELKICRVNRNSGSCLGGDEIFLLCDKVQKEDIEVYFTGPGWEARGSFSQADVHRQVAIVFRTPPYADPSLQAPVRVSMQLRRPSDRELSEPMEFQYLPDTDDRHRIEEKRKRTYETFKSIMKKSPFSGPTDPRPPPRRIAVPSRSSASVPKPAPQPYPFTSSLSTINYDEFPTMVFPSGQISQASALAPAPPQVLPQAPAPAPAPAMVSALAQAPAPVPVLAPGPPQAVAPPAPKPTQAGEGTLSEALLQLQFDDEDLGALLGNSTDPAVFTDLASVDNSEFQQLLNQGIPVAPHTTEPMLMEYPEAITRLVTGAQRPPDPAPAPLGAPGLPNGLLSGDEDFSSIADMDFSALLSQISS

## C=C1C(=O)O[C@@H]2C[C@@H](C)/C=C\C(=O)[C@](C)(OC(C)=O)C[C@H](OC(=O)/C(C)=C\C)[C@@H]12
[1]
  Activity: Active
[2]
  Activity: 2.79%
[3]
  Activity: 10.5%
[4]
  Activity: 1.9 µM
[5]
  Activity: 73.6%
[6]
  pIC50: 5.37
[7]
  Activity: 1.87%
[8]
  Activity: 0.147%
[9]
  Activity: 1.33%
[10]
  inhibition: Active
[11]
  Activity: 0.276%
[12]
  Activity: 32.1%
[13]
  Activity: 1.36%
[14]
  Activity: 0.583%
[15]
  Activity: 25.5%
[16]
  Activity: 1.28%
[17]
  Activity: 63.8%
[18]
  Activity: Active
[19]
  Activity: 0.031%
[20]
  pIC50: 5.37
[21]
  Activity: 92.9%
[22]
  Activity: 7.82%
[23]
  Activity: 2.77%
[24]
  Activity: 2.72%
[25]
  Activity: 4.73%
[26]
  pIC50: 5.92
[27]
  Activity: 86.5%
[28]
  Activity: 0.053%
[29]
  Activity: 0.349%
[30]
  Activity: 90.8%
[31]
  Activity: 96.7%
[32]
  Activity: 2.5 µM
